Calls of active or inactive are those of the source.
Experiments:
[1] = biological target: D(1A) dopamine receptor (Rattus norvegicus) (UniProt P18901); assay: Binding affinity towards Dopamine receptor D1 at 1.0 uM concentration
Outline: (§1)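 Rat brain crude synaptic membranes in 20 mM NaHEPES pH 7.5. Ligands: α1 cortex […] 0.4 nM, nonspecific with (-)-NE 100 μM, 30 min at 25 °C. […] D2 striatum [3H]spiperone 0.05 nM with (+)-butaclamol 1 μM, 45 min at 37 °C. S1 cortex [3H]5-HT 1 nM plus glutathione and MgCl2, with 5-HT 10 μM, 20 min at 37 °C. […] Samples filtered on GF/B and counted.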

Rattus norvegicus [2] = species: Rattus norvegicus; assay: Inhibition of GABA uptake at 1 uM concentration.; type: functional
[3] = biological target: D(2) dopamine receptor (Rattus norvegicus) (UniProt P61169); assay: Binding affinity towards dopamine receptor D2 at 1.0 uM concentration; outline: as §1
[4] = biological target: Sodium-dependent dopamine transporter (Rattus norvegicus, UniProt P23977); assay: Inhibition of the uptake of tritiated dopamine (DA) in rat synaptosomes; type: subcellular, Brain
[5] = biological target: Norepinephrine transporter (Rattus norvegicus, UniProt Q9WTR4); assay: Inhibition of uptake of tritiated norepinephrine (NE) in rat synaptosomes; type: subcellular, Brain
Mus musculus [6] = assay: (§2) Ability to antagonise intraperitoneal dose; inactive (<10% antagonism) at 30 mgjkg is represented as I-30.; type: functional, organism-based
Outline: (§3)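 Swiss Webster male albino mice, nonfasted, 18–24 g, 10 per dose and in saline control. Compound given ip 30 min before TBZ 32 mg/kg ip. Motor activity and ptosis scored. Response corrected by Abbott's formula when control response was 90% or less. Doses expressed as free base.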

Mus musculus [7] = assay: as §2; type: functional, organism-based; outline: as §3; remark: listed apart in the source
Mus musculus [8] = species: Mus musculus; assay: Antagonism of tetrabenazine (TBZ)-induced depression in mice measured for ptosis; type: functional; details: Mus musculus; read-out: ED50
Outline: (§4)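 Nonfasted male Swiss Webster mice, 18–24 g, ten per dose level and in saline controls. Test compound given ip 30 min before tetrabenazine 32 mg/kg ip; dose expressed as free base. Motor activity and ptosis scored. Control response ≤90% corrected by Abbott's formula.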

[9] = biological target: Serotonin 1 (5-HT1) receptor (Rattus norvegicus) (UniProt P28564+P30940+P19327+P28565); assay: Binding affinity towards serotonin S1 receptor at 1.0 uM; type: protein assay; outline: as §1
[10] = biological target: T1, Adrenergic receptor alpha-2 (Rattus norvegicus, UniProt P22086+P19328+P22909); assay: Binding affinity towards alpha-2 adrenergic receptor; type: protein assay
T1 sequence (P22086 whole entry): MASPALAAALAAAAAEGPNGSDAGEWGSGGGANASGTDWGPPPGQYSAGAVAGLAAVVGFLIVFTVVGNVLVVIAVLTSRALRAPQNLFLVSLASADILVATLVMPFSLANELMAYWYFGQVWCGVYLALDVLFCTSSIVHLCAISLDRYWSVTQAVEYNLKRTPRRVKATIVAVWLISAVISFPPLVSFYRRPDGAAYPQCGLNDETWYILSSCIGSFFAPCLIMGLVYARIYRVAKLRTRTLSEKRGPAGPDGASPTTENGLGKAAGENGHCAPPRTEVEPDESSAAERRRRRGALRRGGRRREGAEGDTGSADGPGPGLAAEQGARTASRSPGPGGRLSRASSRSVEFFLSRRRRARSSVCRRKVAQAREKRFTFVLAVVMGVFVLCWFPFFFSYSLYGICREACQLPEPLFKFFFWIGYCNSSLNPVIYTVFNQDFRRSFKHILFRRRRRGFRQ
T1 sequence (P19328 whole entry): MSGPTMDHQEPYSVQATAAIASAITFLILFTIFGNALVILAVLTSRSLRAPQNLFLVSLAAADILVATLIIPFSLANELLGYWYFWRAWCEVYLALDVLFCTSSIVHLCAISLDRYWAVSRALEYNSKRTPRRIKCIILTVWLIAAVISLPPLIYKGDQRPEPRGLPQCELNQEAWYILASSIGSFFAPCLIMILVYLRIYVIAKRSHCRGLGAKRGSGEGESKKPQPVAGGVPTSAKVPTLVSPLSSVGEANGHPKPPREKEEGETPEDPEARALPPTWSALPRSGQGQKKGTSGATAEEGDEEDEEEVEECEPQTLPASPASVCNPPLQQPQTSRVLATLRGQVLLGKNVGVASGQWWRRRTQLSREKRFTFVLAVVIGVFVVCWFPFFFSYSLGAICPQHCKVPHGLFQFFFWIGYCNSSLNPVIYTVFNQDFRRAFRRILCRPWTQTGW
T1 sequence (P22909 whole entry): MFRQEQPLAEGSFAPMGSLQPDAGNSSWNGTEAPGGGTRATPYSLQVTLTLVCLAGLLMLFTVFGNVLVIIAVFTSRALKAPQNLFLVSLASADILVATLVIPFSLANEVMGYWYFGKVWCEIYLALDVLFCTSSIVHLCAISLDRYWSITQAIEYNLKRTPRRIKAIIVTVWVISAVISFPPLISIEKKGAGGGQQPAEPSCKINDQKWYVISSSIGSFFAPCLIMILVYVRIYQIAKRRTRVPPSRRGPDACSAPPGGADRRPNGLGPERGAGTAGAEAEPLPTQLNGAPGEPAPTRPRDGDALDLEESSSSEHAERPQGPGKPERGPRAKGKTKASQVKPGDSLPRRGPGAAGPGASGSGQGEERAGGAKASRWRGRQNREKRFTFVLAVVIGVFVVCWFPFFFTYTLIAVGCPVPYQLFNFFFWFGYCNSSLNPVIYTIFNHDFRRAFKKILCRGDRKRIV

Rattus norvegicus [11] = assay: Ability to inhibit the uptake of tritiated norepinephrine (NE) 0.1 mg/kg concentration; type: functional
Mus musculus [12] = species: Mus musculus; assay: Antagonism of tetrabenazine (TBZ)-induced depression measured in mice by motor activity; type: functional; details: Mus musculus; read-out: ED50; outline: as §4
Rattus norvegicus [13] = assay: Ability to inhibit the uptake of tritiated serotonin(5-HT) 0.1 mg/kg concentration; type: functional
Mus musculus [14] = species: Mus musculus; assay: Gross behavioral effects ascertained in mice; W indicates weak stimulant or depressant activity of little significance.; type: functional, organism-based
Outline: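 Male Swiss Webster mice, 18–24 g, three per dose, given ip doses of 1, 3, 10, 30, 100 and 300 mg/kg. Observed for gross behavior and held for 4 days. Scored as weak (W), stimulant (S), depressant (D) or convulsant (C).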

[15] = biological target: Muscarinic acetylcholine receptor (Rattus norvegicus) (UniProt P08482+P08483+P08485+P08911+P10980); assay: Binding affinity towards Muscarinic acetylcholine receptor at 1.0 uM concentration; type: protein assay
[16] = biological target: Adrenergic receptor alpha-2 (Rattus norvegicus) (UniProt P22086+P19328+P22909); assay: Binding affinity towards alpha-2 adrenergic receptor at 1.0 uM concentration; type: protein assay

D(1A) dopamine receptor (Rattus norvegicus), sequence (P18901 whole entry): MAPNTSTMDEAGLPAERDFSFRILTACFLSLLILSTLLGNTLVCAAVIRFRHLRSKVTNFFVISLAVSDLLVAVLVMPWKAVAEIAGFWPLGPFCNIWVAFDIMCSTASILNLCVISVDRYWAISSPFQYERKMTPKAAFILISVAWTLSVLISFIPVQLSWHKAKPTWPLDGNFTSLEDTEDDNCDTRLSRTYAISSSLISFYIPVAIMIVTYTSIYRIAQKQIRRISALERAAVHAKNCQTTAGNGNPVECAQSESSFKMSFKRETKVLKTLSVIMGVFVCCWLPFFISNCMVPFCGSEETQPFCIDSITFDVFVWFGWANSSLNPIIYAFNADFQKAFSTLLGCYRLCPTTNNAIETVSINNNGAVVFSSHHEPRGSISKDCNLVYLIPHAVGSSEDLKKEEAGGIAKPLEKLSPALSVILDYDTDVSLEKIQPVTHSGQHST
D(2) dopamine receptor (Rattus norvegicus), sequence (P61169 whole entry): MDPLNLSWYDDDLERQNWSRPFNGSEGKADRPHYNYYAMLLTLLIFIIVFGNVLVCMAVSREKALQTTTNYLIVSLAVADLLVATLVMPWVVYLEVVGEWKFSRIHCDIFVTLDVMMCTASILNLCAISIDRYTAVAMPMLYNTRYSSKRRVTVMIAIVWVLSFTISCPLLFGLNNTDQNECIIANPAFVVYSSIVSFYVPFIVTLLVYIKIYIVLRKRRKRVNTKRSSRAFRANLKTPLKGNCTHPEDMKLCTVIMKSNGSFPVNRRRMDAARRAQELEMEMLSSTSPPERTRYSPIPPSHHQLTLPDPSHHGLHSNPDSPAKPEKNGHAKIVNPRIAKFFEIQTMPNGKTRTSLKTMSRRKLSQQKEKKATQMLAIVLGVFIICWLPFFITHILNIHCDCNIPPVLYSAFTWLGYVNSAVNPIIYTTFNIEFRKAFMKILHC
Sodium-dependent dopamine transporter, sequence (P23977 whole entry): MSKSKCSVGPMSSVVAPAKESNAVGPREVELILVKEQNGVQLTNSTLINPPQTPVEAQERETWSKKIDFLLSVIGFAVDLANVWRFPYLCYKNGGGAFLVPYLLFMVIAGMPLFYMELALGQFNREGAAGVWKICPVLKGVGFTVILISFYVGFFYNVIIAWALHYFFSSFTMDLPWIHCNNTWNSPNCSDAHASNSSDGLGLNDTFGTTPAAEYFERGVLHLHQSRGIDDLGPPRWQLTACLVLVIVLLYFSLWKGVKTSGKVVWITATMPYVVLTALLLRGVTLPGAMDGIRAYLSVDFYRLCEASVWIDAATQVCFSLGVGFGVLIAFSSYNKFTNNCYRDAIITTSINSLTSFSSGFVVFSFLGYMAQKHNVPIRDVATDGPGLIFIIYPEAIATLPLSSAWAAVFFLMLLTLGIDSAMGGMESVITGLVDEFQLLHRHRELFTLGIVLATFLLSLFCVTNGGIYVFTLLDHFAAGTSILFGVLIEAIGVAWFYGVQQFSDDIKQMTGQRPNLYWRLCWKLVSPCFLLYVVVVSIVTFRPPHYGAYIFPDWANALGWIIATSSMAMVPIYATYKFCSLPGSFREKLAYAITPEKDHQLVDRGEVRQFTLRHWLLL
Norepinephrine transporter, sequence (Q9WTR4 whole entry): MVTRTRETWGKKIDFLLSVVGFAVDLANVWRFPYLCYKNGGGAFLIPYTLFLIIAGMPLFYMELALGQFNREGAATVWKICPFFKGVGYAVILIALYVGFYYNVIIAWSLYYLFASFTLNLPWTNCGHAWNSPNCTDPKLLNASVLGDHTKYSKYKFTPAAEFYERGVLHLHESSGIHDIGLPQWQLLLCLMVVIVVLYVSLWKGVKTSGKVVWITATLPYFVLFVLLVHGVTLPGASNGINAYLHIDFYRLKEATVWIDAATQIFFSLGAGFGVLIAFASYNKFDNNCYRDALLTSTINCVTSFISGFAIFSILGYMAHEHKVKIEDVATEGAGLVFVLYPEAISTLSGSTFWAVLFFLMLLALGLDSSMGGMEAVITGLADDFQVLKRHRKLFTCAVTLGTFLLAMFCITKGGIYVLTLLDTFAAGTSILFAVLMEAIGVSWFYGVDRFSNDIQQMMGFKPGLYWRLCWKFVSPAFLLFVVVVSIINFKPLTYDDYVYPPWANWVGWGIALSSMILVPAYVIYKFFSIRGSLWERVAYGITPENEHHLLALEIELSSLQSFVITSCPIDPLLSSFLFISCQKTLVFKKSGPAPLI

inhibition [1] [%] | inhibition [3] [%] | Compound | inhibition (Rattus norvegicus [2]) [%] | ED50 (Mus musculus [8]) [mg/kg] | inhibition in vivo at 0.1 mg/kg (Rattus norvegicus [11]) [%] | ED50 (Mus musculus [12]) [mg/kg] | inhibition in vivo at 0.1 mg/kg (Rattus norvegicus [13]) [%] | behavior (Mus musculus [14]) | further results
24 | 4 | CSc1ccc([C@@H]2CN3CCC[C@@H]3c3ccccc32)cc1 (stereo in doubt; 48b) | 10 |  |  |  |  |  | 
 |  | c1ccc([C@@H]2CN3CC[C@H]3c3ccccc32)cc1 |  |  |  |  |  |  | Ki [4]: 1.62 µM; Ki [5]: 0.866 µM; ED50 (Mus musculus [6]): inactive; ED50 (Mus musculus [7]): inactive
 | 63 | CN(C)CCCN1c2ccccc2CCc2ccccc21 [IMIPRAMINE] |  | 0.78 |  |  |  |  | inhibition [9]: 15%; Ki [10]: 4.9 µM
 |  | Br.Cn1ccc2c1[C@H](c1ccccc1)CN1CCC[C@@H]21 |  | > 30 | 8 | > 30 | 6 | Weak | 
 |  | c1ccc(CCN2CCCC2c2ccccc2)cc1 (stereo unspecified) |  | ~10 | 38 | ~10 | 4 | Weak | 
17 |  | FC(F)(F)c1cccc([C@@H]2CN3CCC[C@@H]3c3ccccc32)c1 (stereo in doubt; 37b) | 16 |  |  |  |  | Partial stimulant | inhibition [15]: 1%; inhibition [16]: 7%

Source: ChEMBL document CHEMBL1123812, “Pyrroloisoquinoline antidepressants. 2. In-depth exploration of structure-activity relationships” (J Med Chem, 1987)
